Laboratory results from ChEMBL document CHEMBL1938392, “N-Amino acid linoleoyl conjugates: anti-inflammatory activities” (Bioorg Med Chem Lett, 2012).
Active and inactive are the calls of the source. The rule behind the calls is not given here.

What was measured:
[1] = test system: RAW264.7; experiment: Antiinflammatory activity in TNFalpha-stimulated mouse RAW264.7 cells assessed as PGJ level at 5 uM after 20 hrs by ELISA; type: functional
In short: (§1)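 Mouse RAW264.7 macrophages were grown in DMEM with 10% FBS and passaged by scraping without trypsin. Cells were seeded at 50,000 per well in DMEM+FCS with TNFα (10 nM) and incubated 20 hrs at 37°C, 5% CO2. Medium was then changed to serum-free DMEM, cells were treated for 2 hrs, and PGJ in the medium was measured by ELISA. DMSO was the vehicle control.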

[2] = test system: Mus musculus; experiment: Antiinflammatory activity in po dosed mouse peritonitis model assessed as inhibition of thiglycollate-induced migration of leukocytes into the peritoneal cavity administered 30 mins prior to thiglycollate-challenge; type: functional
In short: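 Oral doses of 0.3–20 mg/kg in safflower oil were given to mice; controls received safflower oil. Thirty minutes later, 1 ml of sterile-filtered 8% thioglycollate medium was injected i.p. After 3 hrs, peritoneal cells were harvested, erythrocytes were lysed for 2 min, cells were resuspended in PBS/BSA, and differential leukocyte counts were made. N=8.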

[3] = test system: RAW264.7; experiment: Antiinflammatory activity in TNFalpha-stimulated mouse RAW264.7 cells assessed as PGJ level at 0.5 uM after 20 hrs by ELISA; type: functional; in short: as §1
[4] = test system: Mus musculus; experiment: Antiinflammatory activity in mouse peritonitis model assessed as accumulation of PGJ per 10^3 peritoneal cells at 0.3 to 20 mg/kg, po after 3 hrs by ELISA; type: functional, organism-based
In short: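 Mice were dosed by mouth in safflower oil (0.3–20 mg/kg); the safflower oil vehicle served as control. After 30 min they received 1 ml of 8% thioglycollate medium i.p. Peritoneal cells were harvested, cultured for 18 hrs, and PGJ in the medium was measured by ELISA. N=4.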

[5] = test system: RAW264.7; experiment: Antiinflammatory activity in TNFalpha-stimulated mouse RAW264.7 cells assessed as PGJ level at 1 uM after 20 hrs by ELISA; type: functional; in short: as §1
[6] = test system: RAW264.7; experiment: Antiinflammatory activity in TNFalpha-stimulated mouse RAW264.7 cells assessed as PGJ level at 2.5 uM after 20 hrs by ELISA; type: functional; in short: as §1
[7] = test system: RAW264.7; experiment: Antiinflammatory activity in TNFalpha-stimulated mouse RAW264.7 cells assessed as PGJ level at 10 uM after 20 hrs by ELISA; type: functional; in short: as §1
[8] = test system: RAW264.7; experiment: Antiinflammatory activity in TNFalpha-stimulated mouse RAW264.7 cells assessed as PGJ level at 3 uM after 20 hrs by ELISA; type: functional; in short: as §1
[9] = test system: RAW264.7; experiment: Antiinflammatory activity in TNFalpha-stimulated mouse RAW264.7 cells assessed as reduction in cell count at 0.3 uM after 20 hrs relative to control; type: functional; parameters: scale not given: the % may be the effect or the level left
In short: (§2)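 RAW264.7 cells were kept in DMEM/10% FBS and subcultured by scraping. They were plated at 50,000 per well with TNFα (10 nM) for 20 hrs at 37°C, 5% CO2, then switched to serum-free DMEM for 2 hrs of treatment. Cell numbers were compared with the vehicle control.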

[10] = test system: RAW264.7; experiment: Antiinflammatory activity in TNFalpha-stimulated mouse RAW264.7 cells assessed as reduction in cell count at 3 uM after 20 hrs relative to control; type: functional; parameters: scale not given: the % may be the effect or the level left; in short: as §2
[11] = test system: RAW264.7; experiment: Cytotoxicity in mouse RAW264.7 cells assessed as decrease in cell viability at 0.3 to 10 uM after 20 hrs; type: cell-based; settings: raw264.7, 20 h
[12] = test system: RAW264.7; experiment: Antiinflammatory activity in TNFalpha-stimulated mouse RAW264.7 cells assessed as reduction in cell count at 10 uM after 20 hrs relative to control; type: functional; parameters: scale not given: the % may be the effect or the level left; in short: as §2
[13] = test system: RAW264.7; experiment: Antiinflammatory activity in TNFalpha-stimulated mouse RAW264.7 cells assessed as PGJ level at 0.3 uM after 20 hrs by ELISA; type: functional; in short: as §1
[14] = test system: RAW264.7; experiment: Antiinflammatory activity in TNFalpha-stimulated mouse RAW264.7 cells assessed as reduction in cell count at 1 uM after 20 hrs relative to control; type: functional; parameters: scale not given: the % may be the effect or the level left; in short: as §2
[15] = test system: RAW264.7; experiment: Antiinflammatory activity in TNFalpha-stimulated mouse RAW264.7 cells assessed as cell count at 0.3 uM after 20 hrs relative to control; type: functional; in short: as §2

| SMILES | Activity [1] [pg/mL] | ED50 [2] [mg/kg] | Activity [3] [pg/mL] | Activity [4] | Activity [5] [pg/mL] | Activity [6] [pg/mL] | Activity [7] [pg/mL] | Activity [8] [pg/mL] | Activity [9] [%] | Activity [10] [%] | Activity [11] | Activity [12] [%] | Activity [13] [pg/mL] | Activity [14] [%] | Activity [15] [%] |
| --- | --- | --- | --- | --- | --- | --- | --- | --- | --- | --- | --- | --- | --- | --- | --- |
| CCCCC/C=C\C/C=C\CCCCCCCC(=O)NCC(=O)O [LINOLEOYL GLYCINE] | 3907 | < 0.3 | <16 | Active | 177 | 1843 | 7315 | – | – | – | – | – | – | – | – |
| CCCCC/C=C\C/C=C\CCCCCCCC(=O)N[C@@H](C)C(=O)O | – | – | – | – | <16 | – | 30.3 | <16 | 55.6 | 68.5 | Non-toxic | 55.5 | <16 | 74.3 | – |
| CCCCC/C=C\C/C=C\CCCCCCCC(=O)N[C@H](C)C(=O)O | – | – | – | – | 18 | – | 1580 | 233 | – | 33.9 | Non-toxic | 30.5 | <16 | 65.9 | 136 |
| CCCCC/C=C\C/C=C\C/C=C\C/C=C\CCCC(=O)NCC(=O)O [ARACHIDONOYL GLYCINE] | – | – | – | – | <16 | – | 6847 | – | – | – | – | – | – | – | – |
